ChEMBL document CHEMBL4689842, “EUbOPEN Chemogenomics Library wave 1” (2021)
Where “and” joins values, the source holds several entries; their conditions need not be identical. Equal entries are not always repeated.

Tested on: U2OS
Experiment: Multiplex assay against U2OS
Assay type: toxicity, cell-based
Details: human
Outline: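 On a CQ1 microscope at 37°C and 5% CO2, live cells were imaged after compound addition. They had been stained at seeding with Hoechst33342, BioTracker Green Microtubule Cytoskeleton Dye, MitoTracker Red and Annexin V Alexa Fluor 680. CellPathfinder machine-learning gating assigned cells to Hoechst high-intensity objects or normal cells, normal cells to healthy, pyknosed or fragmented nuclei, and pyknosed cells to mitotic or apoptotic. Tubulin, mitochondrial-mass and membrane-permeability phenotypes are per cents of healthy-nucleus cells.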

[1] = 12 h, 1 µM, compound concentration 1 uM, replicate 1
[2] = 12 h, 1 µM, compound concentration 1 uM, replicate 2
[3] = 12 h, 10 µM, compound concentration 10 uM, replicate 1
[4] = 12 h, 10 µM, compound concentration 10 uM, replicate 2
[5] = 24 h, 1 µM, compound concentration 1 uM, replicate 1
[6] = 24 h, 1 µM, compound concentration 1 uM, replicate 2
[7] = 24 h, 10 µM, compound concentration 10 uM, replicate 1
[8] = 24 h, 10 µM, compound concentration 10 uM, replicate 2

## CCc1cccc(CC)c1NC(=O)c1nn(C)c2c1CCc1cnc(Nc3ccc(N4CCN(C)CC4)cc3OC)nc1-2
[1]
  Population Apoptotic (%): 70%
  Population Fragmented Nuclei (%): 38%
  Population Healthy Nuclei (%): 7%
  Population Hoechst High Intensity Objects (%): 8%
  Population Membrane Permeable-Phenotype (%): 100%
  Population Mitochondria Different-Phenotype (%): 75%
  Population Mitotic Cells (%): 29%
  Population Normal (%): 91%
  Population Pyknosed Nuclei (%): 53%
  Population Tubulin-Different-Phenotype (%): 100%
  Total Cell Count: 159
[2]
  Population Apoptotic (%): 68%
  Population Fragmented Nuclei (%): 18%
  Population Healthy Nuclei (%): 12%
  Population Hoechst High Intensity Objects (%): 14%
  Population Membrane Permeable-Phenotype (%): 77%
  Population Mitochondria Different-Phenotype (%): 100%
  Population Mitotic Cells (%): 31%
  Population Normal (%): 85%
  Population Pyknosed Nuclei (%): 68%
  Total Cell Count: 87
[3]
  Population Apoptotic (%): 26%
  Population Fragmented Nuclei (%): 5%
  Population Healthy Nuclei (%): 80%
  Population Hoechst High Intensity Objects (%): 2%
  Population Membrane Permeable-Phenotype (%): 35%
  Population Mitochondria Different-Phenotype (%): 54%
  Population Mitotic Cells (%): 73%
  Population Normal (%): 97%
  Population Pyknosed Nuclei (%): 14%
  Population Tubulin-Different-Phenotype (%): 95%
  Total Cell Count: 143
[4]
  Population Apoptotic (%): 50%
  Population Fragmented Nuclei (%): 8%
  Population Healthy Nuclei (%): 83%
  Population Hoechst High Intensity Objects (%): 18%
  Population Membrane Permeable-Phenotype (%): 22%
  Population Mitochondria Different-Phenotype (%): 69%
  Population Mitotic Cells (%): 50%
  Population Normal (%): 81%
  Population Pyknosed Nuclei (%): 8%
  Population Tubulin-Different-Phenotype (%): 93%
  Total Cell Count: 127
[5]
  Population Apoptotic (%): 94%
  Population Fragmented Nuclei (%): 30%
  Population Healthy Nuclei (%): 9%
  Population Hoechst High Intensity Objects (%): 20%
  Population Membrane Permeable-Phenotype (%): 100%
  Population Mitochondria Different-Phenotype (%): 100%
  Population Mitotic Cells (%): 5%
  Population Normal (%): 80%
  Population Pyknosed Nuclei (%): 59%
  Population Tubulin-Different-Phenotype (%): 100%
  Total Cell Count: 169
[6]
  Population Apoptotic (%): 92%
  Population Fragmented Nuclei (%): 18%
  Population Healthy Nuclei (%): 17%
  Population Mitotic Cells (%): 7%
  Population Pyknosed Nuclei (%): 64%
  Total Cell Count: 84
[7]
  Population Apoptotic (%): 53%
  Population Fragmented Nuclei (%): 10%
  Population Healthy Nuclei (%): 71%
  Population Hoechst High Intensity Objects (%): 1%
  Population Membrane Permeable-Phenotype (%): 22%
  Population Mitochondria Different-Phenotype (%): 73%
  Population Mitotic Cells (%): 46%
  Population Normal (%): 98%
  Population Pyknosed Nuclei (%): 18%
  Population Tubulin-Different-Phenotype (%): 92%
  Total Cell Count: 196
[8]
  Population Apoptotic (%): 41%
  Population Fragmented Nuclei (%): 14%
  Population Healthy Nuclei (%): 69%
  Population Hoechst High Intensity Objects (%): 10%
  Population Membrane Permeable-Phenotype (%): 21%
  Population Mitochondria Different-Phenotype (%): 75%
  Population Mitotic Cells (%): 58%
  Population Normal (%): 89%
  Population Pyknosed Nuclei (%): 16%
  Population Tubulin-Different-Phenotype (%): 94%
  Total Cell Count: 163

## CCN(CC)S(=O)(=O)Nc1cccc(-c2ccc3c(NC(=O)C4CC4)n[nH]c3c2)c1
[3]
  Population Apoptotic (%): 45% and 28%
  Population Fragmented Nuclei (%): 7% and 4%
  Population Healthy Nuclei (%): 83% and 87%
  Population Hoechst High Intensity Objects (%): 2% and 3%
  Population Membrane Permeable-Phenotype (%): 16% and 7%
  Population Mitochondria Different-Phenotype (%): 10% and 26%
  Population Mitotic Cells (%): 55% and 71%
  Population Normal (%): 97% and 96%
  Population Pyknosed Nuclei (%): 9% and 8%
  Population Tubulin-Different-Phenotype (%): 8% and 17%
  Total Cell Count: 177 and 289
[4]
  Population Apoptotic (%): 0% and 16%
  Population Fragmented Nuclei (%): 9% and 8%
  Population Healthy Nuclei (%): 80% and 85%
  Population Hoechst High Intensity Objects (%): 5% and 14%
  Population Mitotic Cells (%): 100% and 83%
  Population Normal (%): 94% and 85%
  Population Pyknosed Nuclei (%): 10% and 5%
  Population Tubulin-Different-Phenotype (%): 20% and 13%
  Total Cell Count: 120 and 259
[7]
  Population Apoptotic (%): 21%
  Population Healthy Nuclei (%): 70% and 92%
  Population Hoechst High Intensity Objects (%): 3% and 2%
  Population Mitochondria Different-Phenotype (%): 13% and 26%
  Population Mitotic Cells (%): 78%
  Population Normal (%): 96% and 97%
  Population Pyknosed Nuclei (%): 21%
  Total Cell Count: 241 and 253
[8]
  Population Apoptotic (%): 20% and 28%
  Population Fragmented Nuclei (%): 13% and 6%
  Population Healthy Nuclei (%): 68% and 87%
  Population Hoechst High Intensity Objects (%): 6% and 8%
  Population Membrane Permeable-Phenotype (%): 18% and 6%
  Population Mitochondria Different-Phenotype (%): 17% and 29%
  Population Mitotic Cells (%): 79% and 71%
  Population Normal (%): 93% and 91%
  Population Tubulin-Different-Phenotype (%): 22%
  Total Cell Count: 134 and 195
